# Screening results from PubChem.
# HEK293 NFkB inh: lowers PMA/ionomycin-induced NF-kB signal in HEK293 cells; HEK-293 NF-kB luciferase reporter, luminescence; inhibition, % at 3 µM; AID 465; hit rate 0.21% among 62,000;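 active = inhibition above the mean of all tested compounds plus 3 SD, cut at about 40% in these data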;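 note: 0% = stimulated DMSO wells and 100% = 10 µM reference inhibitor 5653914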
#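 Material: HEK-293 cells with stable firefly luciferase reporter driven by four HIV NF-kB elements / Also added: PMA plus ionomycin mix as NF-kB-activating stimulus / Compound dosing: 3 µM once, 0.30% DMSO / Times: 1 h pretreatment, 16 h stimulation, 37 °C / Signal: luminescence / Evaluation: per-plate % inhibition versus controls / Benchmarks: DMSO and 10 µM reference inhibitor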
# DAT uptake mod: modulates human dopamine transporter uptake under cocaine; Q01959; LLC-PK1 hDAT cells, [14C]-dopamine uptake with cocaine IC80; actives deviate in either direction; B-score at 10 µM; hit rate 1.3% among 110,000; AID 449768;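 active = Z score or B-score, a plate-position-corrected score, falls beyond the plate's 99.7% confidence bounds, in either direction; inactive = both scores lie inside the 99.7% bounds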;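 note: scored against the spread of the other compound wells on the same plate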
# Target sequence (Q01959 whole entry, looked up): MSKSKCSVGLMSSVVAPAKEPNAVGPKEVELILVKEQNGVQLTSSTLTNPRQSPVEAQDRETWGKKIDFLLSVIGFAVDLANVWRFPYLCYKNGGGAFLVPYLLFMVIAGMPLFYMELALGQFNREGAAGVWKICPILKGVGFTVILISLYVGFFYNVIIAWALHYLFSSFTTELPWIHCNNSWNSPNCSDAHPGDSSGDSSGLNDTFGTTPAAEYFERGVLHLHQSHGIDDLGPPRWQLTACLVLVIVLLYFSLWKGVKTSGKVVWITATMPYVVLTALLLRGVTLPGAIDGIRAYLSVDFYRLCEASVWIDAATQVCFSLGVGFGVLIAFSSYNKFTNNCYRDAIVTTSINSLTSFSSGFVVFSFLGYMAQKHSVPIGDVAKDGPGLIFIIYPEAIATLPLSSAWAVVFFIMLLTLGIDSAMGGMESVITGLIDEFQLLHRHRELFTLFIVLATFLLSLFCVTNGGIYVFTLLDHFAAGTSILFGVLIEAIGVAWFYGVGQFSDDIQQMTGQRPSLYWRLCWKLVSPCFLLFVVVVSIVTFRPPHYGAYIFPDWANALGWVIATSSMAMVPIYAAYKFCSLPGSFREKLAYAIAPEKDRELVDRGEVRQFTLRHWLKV
# AP complement: orthogonal test for alternative complement pathway inhibitors; hit rate 0.08% among 62,000; inhibition, % at 5 µM; Human serum alternative complement pathway, LPS-coated ELISA, C3 deposition; tested in compound mixtures;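 active = inhibition above 30% in each of the two pooled mixtures holding the compound, so the lower value exceeds 30%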;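 note: 0% = serum in Mg-EGTA without compound and 100% = EDTA serum blank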
#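 Test system: human serum complement alternative pathway, C3 deposition onto LPS / Medium: Mg2+-EGTA GVB++ buffer containing human serum at 1:15 dilution / Probe or stimulus: Plate-bound LPS / Times: 1 h at 37 °C / Signal: ELISA with HRP anti-human C3 antibody, TMB substrate, absorbance 450 nm / Measure: percent inhibition / Repeats: two pool placements per compound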
# E coli RNAP: inhibitors of Escherichia coli RNA polymerase. E. coli RNA polymerase, fluorescence transcription assay. hit rate 0.2% among 62,000. inhibition, %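 (tested at 10 µM)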; in the data active = inhibition above about 20%;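 note: 0% = enzyme without compound and 100% = no enzyme blank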
# D1 allo mod: D1 dopamine receptor (human) allosteric modulation | B-score at 10 µM | HEK293 D1, CRE-luciferase, dopamine EC30 potentiation; actives deviate in either direction | AID 641 | hit rate 5.9% among 58,000 | P21728;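 active = luminescence count or its row- and column-corrected plate score outside the 99.7% band of the plate's sample wells, on either side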
# D1 mod confirm: D1 receptor (human) allosteric modulation, confirmed. HEK293 D1 CRE-luciferase, dopamine EC30 potentiation; active compounds read high. AID 642. hit rate 88% among 2,200. luminescence at 10 µM. shares compounds with D1 allo mod;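 active = luminescence in either of two replicates above the same-plate mean plus 3 SD of the low-dose dopamine control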
# D1 no dopamine: D1 (human) signaling in absence of dopamine | shares compounds with D1 allo mod | HEK293 D1 CRE-luciferase, luminescence, no dopamine; active compounds read high | luminescence at 10 µM | hit rate 0.8% among 1,900; in the data active = luminescence above about 3900
# Isoprot counter: alters isoproterenol CRE-luciferase response in HEK293 cells; shares compounds with D1 allo mod; HEK293 D1 CRE-luciferase, isoproterenol EC30 counter-screen; calls only at 10 µM; hit rate 63% among 2,200; AID 647;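 active = luminescence in either replicate above plate mean of wells with a partly effective reference agonist dose plus 3 SD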;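 note: isoproterenol raises cAMP through native beta-adrenoceptor Gs so signal bypasses D1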
# Numbers without * were called inactive; i = inactive; x = no result given; + = active, no number. The entries come from a sample that favours hits as a whole.
SMILES,HEK293 NFkB inh,DAT uptake mod,AP complement,E coli RNAP,D1 allo mod,D1 mod confirm,D1 no dopamine,Isoprot counter
Cn1c(=O)n(CC(=O)O)c(=O)c2c1nc1n2CCS1,10,-0.36,-5,11,5.7*,4976,1656,i
CCc1c(C)nc(/N=C(/NC(=O)c2ccccc2)Nc2ccccc2OC)[nH]c1=O,-2,x,19,-10,0.006,x,x,x
COC(=O)Cn1nc(-c2ccccc2)c2ccccc21,10,-0.33,30,4,2.5*,5172,1632,i
Nc1nc(-c2ccc(F)cc2)cc(C(F)(F)F)n1,x,-0.091,x,x,x,x,x,x
CCCn1c(SCc2ccc(Cl)cc2)nc2c1c(=O)[nH]c(=O)n2C,18,0.049,7,11,5.2*,11480*,x,+
Cc1cc(C)n(C(=O)c2ccc(C)c(S(=O)(=O)N3CCCC3)c2)n1,18,0.9,8,6,-0.015,x,x,x
CCn1c(=O)c(C(=O)Nc2nc3ccccc3[nH]2)c(O)c2ccccc21,21,-0.12,9,-4,-0.65,x,x,x
COc1ccc(C(=O)Nc2ccccc2)cc1S(=O)(=O)Nc1cc(C)on1,23,0.89,3,10,0.16,x,x,x
Cc1cc(Oc2ccccc2)nc(SCC(=O)Nc2ccc(Cl)cc2Cl)n1,x,0.03,x,x,x,x,x,x
COCCCNC(=O)CN(Cc1ccc(Cl)cc1)S(C)(=O)=O,23,-0.87,14,2,9.2*,5504,1488,i
CCn1c(SCC(=O)N(Cc2ccccc2)C2CCS(=O)(=O)C2)nc2ccccc2c1=O (stereo unspecified),18,0.081,6,12,8.9*,13696*,x,+
CC(Nc1nc(-c2ccc(F)cc2)cs1)c1nc2cc(Cl)c(Cl)cc2n1CCCO (stereo unspecified),x,-0.42,x,x,x,x,x,x
c1ccc(Cc2nn3c(COc4ccccc4)nnc3s2)cc1,7,0.092,19,6,9.1*,17316*,1624,+
CC(C)Nc1nc(SCC(=O)Nc2ccccc2)nc(N2CCOCC2)n1,17,0.012,8,8,14*,20560*,1624,+
CCN(CC)c1nc(N)c2c(N)nc3c(c2c1C#N)CC(c1ccccc1)O3 (stereo unspecified),6,0.69,12,-1,3.6*,6688*,1392,i
CC1(C)CC2CC(C)(CN2C(=O)c2cc(-c3ccccc3O)on2)C1 (stereo unspecified),11,-0.14,13,2,0.59,x,x,x
Cc1ccc(C2CC(c3ccccc3C)n3nc(N)nc3N2)cc1 (stereo unspecified),16,-0.74,21,9,5.3*,6604,1668,i
COc1cc(-c2nn3c(Cc4ccccc4)nnc3s2)cc(OC)c1OC,9,0.56,7,5,4*,9884*,1660,+
COC(=O)c1[nH]c2cccc(Cl)c2c1NC(=O)CN(C)C1CCCCC1,4,0.11,3,7,11*,16352*,1684,+
C=CCSc1ncccc1C(=O)NCc1ccccc1,12,-1,29,1,25*,20632*,1692,+
Cc1ccc(S(=O)(=O)C2(C(=O)Nc3cccc(F)c3)CC2)cc1,-1,0.28,9,7,0.25,x,x,x
Cc1cc(SCC(=O)N2CCC(c3noc4ccc(F)cc34)CC2)nc2ccccc12,20,2,3,1,3.7*,6804*,1500,i
CC(=O)c1cccc(NC(=O)N2CCC(c3nnc(SCC(N)=O)n3C)CC2)c1,17,0.59,5,11,3.3*,4940,x,i
O=C(O)C(O)c1ccccc1 (stereo unspecified),x,-0.058,x,x,x,x,x,x
COc1ccc(Cl)cc1NC(=O)c1cccnc1,7,0.23,3,7,0.055,x,x,x
SMILES,HEK293 NFkB inh,DAT uptake mod,AP complement,E coli RNAP,D1 allo mod,D1 mod confirm,D1 no dopamine,Isoprot counter
COc1ccc(-c2nn3c(-c4ccco4)nnc3s2)cc1OC,11,0.11,-7,0,16*,18008*,x,+
NC(=O)NC(=O)Nc1ccccc1Cl,15,0.23,7,6,2.8*,7220*,1472,i
O=C(O)c1ccccc1SC1CC(=O)N(C2CCCCC2)C1=O (stereo unspecified),10,-1,9,5,3.9*,6536,1600,i
Cc1cc(C)c(S(=O)(=O)N2CCN(c3ccc([N+](=O)[O-])c(-n4nc(C)cc4C)c3)CC2)c(C)c1,x,0.044,x,x,x,x,x,x
C=C(C)CSc1nncn1/N=C/c1ccc(OC)cc1,-7,1.3,-4,10,3.5,x,x,x
Cc1noc(C)c1S(=O)(=O)N(CC(=O)N1CCCCCC1)c1ccc(C(C)C)cc1,20,0.065,13,-3,1.8*,7028,1368,i
Cc1ccc(SCc2nc(-c3ccccc3)no2)cc1,0,-0.49,3,0,-0.027,x,x,x
N#Cc1nc(-c2ccccc2F)oc1NCc1cccc2c1OCO2,7,-0.3,4,-1,21*,21008*,1688,+
CC(=O)C1=C(C)NC(SCC(=O)c2ccc(F)cc2)=C(C#N)C1c1ccco1 (stereo unspecified),13,0.66,26,5,5.5*,3664*,1712,i
CC(=O)Nc1ccc(C(=O)n2nc(C)cc2C)cc1,12,-0.96,3,4,-0.42,x,x,x
COC(=O)CSc1nc(C)cc(Oc2ccccc2)n1,18,0.43,14,-1,12*,13148*,x,+
Cc1cccc(-n2ncc3c(N4CCOCC4)ncnc32)c1,4,-0.42,19,-3,x,x,x,x
Cc1nc(N2CCN(S(=O)(=O)c3cccc4nonc34)CC2)c2c3c(sc2n1)CCCC3,14,2.1,-14,3,0.62,x,x,x
O=C1Nc2ccccc2OC1CC(=O)N1CCN(c2cccc(C(F)(F)F)c2)CC1 (stereo unspecified),7,0.75,4,2,-0.13,x,x,x
COC(=O)C(C)Sc1nc2c(c(=O)[nH]c(=O)n2C)n1CCCc1ccccc1 (stereo unspecified),4,-0.53,-1,-7,4.7*,8864*,1724,+
Cn1c(=O)n(C/C=C/c2ccccc2)c(=O)c2c1nc1n2CCCN1Cc1ccccc1,15,1,14,12,0.81,x,x,x
CCOc1ccc(C2CC(c3cccc(C)c3)n3nc(N)nc3N2)cc1 (stereo unspecified),13,0.72,1,11,5*,10456*,x,+
O=[N+]([O-])c1ccc(O)c(-c2nc(-c3ccccc3)c(-c3cccs3)[nH]2)c1,x,-0.7,x,x,x,x,x,x
CCOc1cc(S(=O)(=O)N(CC)CC)ccc1Br,15,-0.36,23,4,12*,11820*,1708,+
COc1cc2[nH]c(=O)n(CCC(=O)N3CCN(c4cccc(C)c4C)CC3)c(=O)c2cc1OC,18,1.3,11,3,-0.66,x,x,x
Cc1coc(NC(=O)CSc2nc(-c3ccncc3)cc(C(F)(F)F)c2C#N)n1,24,0.024,5,9,0.72,x,x,x
Cc1ccc(Nc2nc(N)nc(CSc3nnnn3-c3ccccc3)n2)cc1,6,-0.17,-16,-5,7.1*,9096*,x,i
